Experimental data taken from the array DNA melting data of Ke et al. (doi:10.1101/2024.01.08.574731).

Key:
[1] = melting temperature; fluorescence melt of hairpins on a sequencing array, two-state fit, raised by 9.35 °C to match UV melts; settings: sodium 0.088 M
How it was run: (§1)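 On a sequenced MiSeq flow cell, library hairpins with annealed Cy3 and quencher oligos were imaged for Cy3 fluorescence in 2.5 °C steps up to 60 °C, in 50 mM Na-HEPES pH 8.0, 25 mM NaCl. Normalisation used pre-quench Cy3 and control constructs. Bootstrapped two-state fits gave melting temperature and folding enthalpy, combined by inverse variance across four replicates and with fitted temperatures raised by 9.35 °C to match UV melts.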

[2] = folding enthalpy; higher = less favourable; fluorescence melt of hairpins on a sequencing array, two-state fit; settings: sodium 0.088 M
How it was run: as §1

Sequence	Tm [1] [°C]	folding enthalpy [2] [kcal/mol]
GACACGCGAAAGCGGTC (((.(((....))))))	56	-15.3
GCGACGGCTCGC ((((....))))	49.5	-13.3
GGCCGAGGAAACCCGGCC (((((.(....).)))))	65.5	-36.9
GGCTCAGGAAACTGAGTC (.(((((....))))).)	52.6	-40.2
GGAATGCGAAAGCACTCC (((.(((....))).)))	48.3	-23.6
GATCGTGGAAACGTGATC ((((..(....)..))))	37.3	-17.1
GATCTACGACTAGATC ((((((....))))))	35	-32.1
GATCCCCGAAGGGATC ((((((....))))))	57.1	-15.6
GCGTGCGAAAGCACCCGC ((((((....)))..)))	43.7	-10.1
GCCGTCACGAAAGTGGGC (((..(((....))))))	48.5	-19.5
GTAGACGAAAGTCCTTAC ((((((....)))..)))	30.7	-12.1
GCATTGGGAAACCAATAC (.(((((....))))).)	32.9	-18.4
GATCCTCTCAAGGATC ((((((....))))))	53.2	-39.9
GTACTTACGAAAGTATAC (((..(((....))))))	16.2	-6.58
GTAATCCGAAAGGATAC (((.(((....))))))	39.8	-14.6
GCTTACGAAAGTAACAGC ((((((....)))..)))	37	-16.2
GATCAAGCAATTGATC ((((((....))))))	48.8	-34.1
GATCTCAGGGGAGATC ((((((....))))))	52.5	-34.4
GCAGTGCGAAAGCAGTGC (((.(((....))).)))	66.4	-37.9
GCTGACGAAAGTCGCAGC ((((((....)))..)))	49.5	-16.7
CGCGGAAAGCTCCGCG ((((((....))))))	68.7	-28.3
GATGATGGAAACGTCATC (((((.(....).)))))	46.7	-29.8
GTTGTGGGAAACCACAAC (((((((....)))))))	63.1	-46

Sequence	Tm [1] [°C]	folding enthalpy [2] [kcal/mol]
GTTCACGAAAGTGACAAC ((((((....)))..)))	35.3	-10.1
GATCATAGACATGATC ((((((....))))))	45.7	-34.4
GGAAAGTCGAAAGACTCC (((..(((....))))))	33.7	-15.6
GACCCTCCGAAAGGAGTC (((..(((....))))))	23.4	-7.33
GTCGTCGAAAGACCAGAC ((((((....)))..)))	34.9	-16.6
GGCAGATCGAAAGATGCC (((..(((....))))))	49.4	-26.8
GCATACGAAAGTATATGC ((((((....)))..)))	41.9	-24.7
GATCATCTGCATGATC ((((((....))))))	46.2	-36
GTACAGCCGAAAGGCTAC (((..(((....))))))	27.2	-7.38
GGTTTAGGAAACTAAATC (.(((((....))))).)	35.5	-22.2
GCTTCCACGAAAGTGAGC (((..(((....))))))	33.7	-12.3
GGGTACTCGAAAGAGCCC (((..(((....))))))	39.6	-19.6
GCCATACGAAAGTAGGC (((.(((....))))))	52.6	-28.4
GTGTGCCGAAAGGCTCAC (((.(((....))).)))	61.2	-31.5
GGTGGGCGAAAGCCAACC (((.(((....))).)))	64.1	-28.7
GGCCTAGGAAACTAGACC ((.((((....)))).))	40.6	-28.6
GCCATCGAAAGATAAGGC ((((((....)))..)))	44.8	-23.5
GGTGAAGGAAACTTCATC (.(((((....))))).)	42.1	-25.3
GATCGCCCGGCGATC ((((((...))))))	68.5	-40.9
GATCCATCACTGGATC ((((((....))))))	50.2	-35.6
GATCTCAGGCGAGATC ((((((....))))))	51.5	-27.7
GTATTCGCGAAAGCGTAC (((..(((....))))))	23.4	-8
GACCGGCGAAAGCCGTC (((.(((....))))))	49.1	-8.28

Sequence	Tm [1] [°C]	folding enthalpy [2] [kcal/mol]
GCTAGCGAAAGCTCCAGC ((((((....)))..)))	33.1	-10.8
CGCAGCGGAAACGCCGCG (((.(((....))).)))	58	-34
GGCCGCCGAAAGGCAGCC (((.(((....))).)))	67.4	-25.5
GCGTTCTAACGC ((((....))))	58.5	-25.8
GCGGAAACCGC ((((...))))	52.9	-23
GATGACGAAAGTCCGATC ((((((....)))..)))	26.8	-12.8
GATGCGCGAAAGCGTATC (((.(((....))).)))	63	-27.8
GATCTCAAGGAGATC ((((((...))))))	54.2	-37.4
GCATCGCGAAAGCTACGC ((.(.((....)).).))	32.8	-8.55
GTGTGCGAAAGCAAGCAC ((((((....)))..)))	43.5	-18.9
GCATTGGGAAACTAGTGC (((.(.(....).).)))	29.8	-19.5
GTTACCGGAAACGATAAC ((((.((....)).))))	36.1	-26.6
GCGTGTCGACGC ((((....))))	55.4	-24.6
GGAGTCGGAAACGACTTC (.(((((....))))).)	55.5	-25.6
GAATCCGGAAACGGATTC (((((((....)))))))	63.6	-45.2
GCCCTGCGAAAGCCGCGC ((.(.((....)).).))	34.9	-10.3
GCCTGTGGAAACGCAGGC (((((.(....).)))))	59.9	-38
GATCGCCCCCGCGATC ((((((....))))))	66.8	-37.6
GGCGACGAAAGTCCGGCC ((((((....)))..)))	51.5	-21.7
GCCCACCGAAAGGTTGGC (((.(((....))).)))	55.3	-42.5
GGAGACGAAAGTCGGTCC ((((((....)))..)))	39.8	-12.3
CGTCGCGGAAACGCTACG (((.(((....))).)))	49.3	-28.9
GGTGCAGGAAACTGTACC (((.(((....))).)))	52.6	-45.4

Sequence	Tm [1] [°C]	folding enthalpy [2] [kcal/mol]
GTGACACGAAAGTGCAC (((.(((....))))))	53.2	-17.3
GGACTCGAAAGAGATTCC ((((((....)))..)))	25.6	-11.3
GCGAACAGTCGC ((((....))))	42.1	-16.4
GATCCCCCGAAAGGGATC (((..(((....))))))	52.4	-30.7
GCACAATCGAAAGATTGC (((..(((....))))))	34.5	-10.3
TAGCGGAAACGCTA (((((....)))))	54.3	-15.9
CGCAAGAAATTGCG (((((....)))))	53.3	-29.6
GGAAGCGCGAAAGCGTCC (((..(((....))))))	37.3	-9.67
GCATGCCGAAAGGCCTGC (((.(((....))).)))	55.9	-31.6
GCATTGGGAAACCGATGC ((((.((....)).))))	53.3	-50.4
GTTATGGCGAAAGCCAAC (((..(((....))))))	29.5	-8.21
GCTGGCGAAAGCCCCAGC ((((((....)))..)))	43.5	-14.8
GTTTGCGAAAGCAACAAC ((((((....)))..)))	33.7	-9.1
GCAGTCGAAAGACCATGC ((((((....)))..)))	35.1	-16.2
GCTGGAGGAAACTTCGGC ((.(.((....)).).))	37.2	-29.6
GGTATGCGAAAGCACACC (((.(((....))).)))	49.7	-27.7
GGACGACGAAAGTCTTCC (((.(((....))).)))	48.9	-27.1
GGTAACGGAAACGTTATC (.(((((....))))).)	46.4	-24.5
GCCTACGAAAGTAGAGGC ((((((....)))..)))	49.3	-22.7
GTTCCCGAAAGGGCAAAC ((((((....)))..)))	28.9	-9.62
GCGGCTGGAAACGGCTGC ((.((.(....).)).))	53	-38.5
GACACCGAAAGGTTGGTC ((((((....)))..)))	40.8	-16.6
CGCGGAACACTCCGCG ((((((....))))))	63.3	-34.8
